What was measured:
Rattus norvegicus [1] = assay: Effect on growth hormone release(GRF) was determined in nembutal-anesthetized rat, at dose of 50 ug/100 g body weight.; assay type: functional, organism-based
Procedure, shortened: (§1)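 Male Charles River rats (175-275 g), anesthetized with sodium pentobarbital 6 mg/100 g body weight. Six to nine per group. Peptide or saline given subcutaneously in 0.5 mL, 30 min after anesthetic. Jugular vein blood taken 15 min post-injection. Plasma GH measured by radioimmunoassay and reported as ng/mL, mean ± SEM.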

[2] = biological target: T1, Growth hormone-releasing hormone receptor (Rattus norvegicus) (UniProt Q02644); assay: Tested for the potency of growth hormone (GRF) on subcutaneous administration in anesthetized male Charles River rats; assay type: functional, organism-based
T1 sequence (whole entry): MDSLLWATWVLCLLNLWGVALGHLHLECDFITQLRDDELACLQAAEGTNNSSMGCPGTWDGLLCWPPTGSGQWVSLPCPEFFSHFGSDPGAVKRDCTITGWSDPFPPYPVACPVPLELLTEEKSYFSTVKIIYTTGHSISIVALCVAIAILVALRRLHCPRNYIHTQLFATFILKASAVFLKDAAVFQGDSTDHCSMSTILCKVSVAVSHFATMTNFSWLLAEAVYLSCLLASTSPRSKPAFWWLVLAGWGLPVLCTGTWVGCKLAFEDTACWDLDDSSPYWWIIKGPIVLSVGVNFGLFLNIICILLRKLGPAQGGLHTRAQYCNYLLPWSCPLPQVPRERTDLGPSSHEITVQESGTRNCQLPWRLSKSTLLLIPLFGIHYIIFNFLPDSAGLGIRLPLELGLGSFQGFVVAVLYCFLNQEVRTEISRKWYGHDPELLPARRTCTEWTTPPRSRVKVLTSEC
Procedure, shortened: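 Pentobarbital-anesthetized male rats (175-275 g), six to nine per group, received two subcutaneous doses of analogue or of reference GRF(1-29)NH2, in 0.5 mL, 30 min after anesthesia. Plasma GH measured by RIA 15 min later. Potency with 95% confidence limits calculated from a four-point assay design by the Pugsley method.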

Rattus norvegicus [3] = assay: Effect on growth hormone release(GRF) was determined in nembutal-anesthetized rat, at dose of 125 ug/100 g body weight.; assay type: functional, organism-based; procedure, shortened: as §1
[4] = biological target: T1, Growth hormone-releasing hormone receptor (Rattus norvegicus); assay: In vitro rat pituitary cell growth hormone response was obtained; assay type: functional, cell-based; settings: Pituitary gland cell
Rattus norvegicus [5] = assay: Effect on growth hormone release(GRF) was determined in nembutal-anesthetized rat, at dose of 32 ug/100 g body weight.; assay type: functional, organism-based; procedure, shortened: as §1
Rattus norvegicus [6] = assay: Effect on growth hormone release(GRF) was determined in nembutal-anesthetized rat, at dose of 80 ug/100 g body weight.; assay type: functional, organism-based; procedure, shortened: as §1
Rattus norvegicus [7] = assay: Effect on growth hormone release(GRF) was determined in nembutal-anesthetized rat, at dose of 20 ug/100 g body weight.; assay type: functional, organism-based; procedure, shortened: as §1
Rattus norvegicus [8] = assay: Effect on growth hormone release(GRF) was determined in nembutal-anesthetized rat, at dose of 0.4 ug/100 g body weight.; assay type: functional, organism-based; procedure, shortened: as §1
Rattus norvegicus [9] = assay: Effect on growth hormone release(GRF) was determined in nembutal-anesthetized rat, at dose of 1 ug/100 g body weight.; assay type: functional, organism-based; procedure, shortened: as §1
Rattus norvegicus [10] = assay: Effect on growth hormone release(GRF) was determined in nembutal-anesthetized rat, at dose of 25 ug/100 g body weight.; assay type: functional, organism-based; procedure, shortened: as §1
Rattus norvegicus [11] = assay: Effect on growth hormone release(GRF) was determined in nembutal-anesthetized rat, at dose of 10 ug/100 g body weight.; assay type: functional, organism-based; procedure, shortened: as §1

Compound | Plasma GH release (Rattus norvegicus [1]) [ng/mL] | Potency [2] [%] | Potency [4] [%] | other results
CC[C@H](C)[C@H](NC(=O)[C@H](C)NC(=O)[C@H](CC(=O)O)NC(=O)[C@@H](C)NC(=O)[C@@H](N)Cc1ccc(O)cc1)C(=O)N[C@@H](Cc1ccccc1)C(=O)N[C@H](C(=O)N[C@@H](CC(N)=O)C(=O)N[C@@H](CO)C(=O)N[C@@H](Cc1ccc(O)cc1)C(=O)N[C@@H](CCCN=C(N)N)C(=O)N[C@@H](CCCCN)C(=O)N[C@H](C(=O)N[C@@H](CC(C)C)C(=O)NCC(=O)N[C@@H](CCC(N)=O)C(=O)N[C@@H](CC(C)C)C(=O)N[C@@H](CO)C(=O)N[C@@H](C)C(=O)N[C@@H](CCCN=C(N)N)C(=O)N[C@@H](CCCCN)C(=O)N[C@@H](CC(C)C)C(=O)N[C@@H](CC(C)C)C(=O)N[C@@H](CCCN=C(N)N)C(N)=O)C(C)C)[C@@H](C)O | 1020 | 20 | – | Plasma GH release (Rattus norvegicus [3]): 2790 ng/mL
CC[C@H](C)[C@H](NC(=O)[C@H](C)NC(=O)[C@H](CC(=O)O)NC(=O)[C@@H](C)NC(=O)[C@@H](N)Cc1ccc(O)cc1)C(=O)N[C@@H](Cc1ccccc1)C(=O)N[C@H](C(=O)N[C@@H](CC(N)=O)C(=O)N[C@@H](CO)C(=O)N[C@@H](Cc1ccc(O)cc1)C(=O)N[C@@H](CCCN=C(N)N)C(=O)N[C@@H](CCCCN)C(=O)N[C@H](C(=O)N[C@@H](CC(C)C)C(=O)NCC(=O)N[C@@H](CCC(N)=O)C(=O)N[C@@H](CC(C)C)C(=O)N[C@@H](CO)C(=O)N[C@@H](C)C(=O)N[C@@H](CCCN=C(N)N)C(=O)N[C@@H](CCCCN)C(=O)N[C@@H](CC(C)C)C(=O)N[C@@H](CC(C)C)C(=O)N[C@@H](CCC(N)=O)C(N)=O)C(C)C)[C@@H](C)O | – | 16 | 0.004 | Plasma GH release (Rattus norvegicus [5]): 499 ng/mL; Plasma GH release (Rattus norvegicus [6]): 1370 ng/mL
CC[C@H](C)[C@H](NC(=O)[C@H](C)NC(=O)[C@H](CC(=O)O)NC(=O)[C@H](C)NC(=O)[C@@H](N)Cc1ccc(O)cc1)C(=O)N[C@@H](Cc1ccccc1)C(=O)N[C@H](C(=O)N[C@H](CC(N)=O)C(=O)N[C@@H](CO)C(=O)N[C@@H](Cc1ccc(O)cc1)C(=O)N[C@@H](CCCN=C(N)N)C(=O)N[C@@H](CCCCN)C(=O)N[C@H](C(=O)N[C@@H](CC(C)C)C(=O)NCC(=O)N[C@@H](CCC(N)=O)C(=O)N[C@@H](CC(C)C)C(=O)N[C@@H](CO)C(=O)N[C@@H](C)C(=O)N[C@@H](CCCN=C(N)N)C(=O)N[C@@H](CCCCN)C(=O)N[C@@H](CC(C)C)C(=O)N[C@@H](CC(C)C)C(=O)N[C@@H](CCC(N)=O)C(=O)N[C@@H](CC(=O)O)C(=O)N[C@H](C(=O)N[C@@H](CC(C)C)C(N)=O)[C@@H](C)CC)C(C)C)[C@@H](C)O | 2370 | 53 | 25 | Plasma GH release (Rattus norvegicus [7]): 1550 ng/mL
CC[C@H](C)[C@H](NC(=O)[C@H](C)NC(=O)[C@H](CC(=O)O)NC(=O)[C@@H](C)N(C)C(=O)[C@@H](N)Cc1ccc(O)cc1)C(=O)N[C@@H](Cc1ccccc1)C(=O)N[C@H](C(=O)N[C@@H](CC(N)=O)C(=O)N[C@@H](CO)C(=O)N[C@@H](Cc1ccc(O)cc1)C(=O)N[C@@H](CCCN=C(N)N)C(=O)N[C@@H](CCCCN)C(=O)N[C@H](C(=O)N[C@@H](CC(C)C)C(=O)NCC(=O)N[C@@H](CCC(N)=O)C(=O)N[C@@H](CC(C)C)C(=O)N[C@@H](CO)C(=O)N[C@@H](C)C(=O)N[C@@H](CCCN=C(N)N)C(=O)N[C@@H](CCCCN)C(=O)N[C@@H](CC(C)C)C(=O)N[C@@H](CC(C)C)C(=O)N[C@@H](CCC(N)=O)C(=O)N[C@@H](CC(=O)O)C(=O)N[C@H](C(=O)N[C@@H](CCSC)C(=O)N[C@@H](CO)C(=O)N[C@@H](CCCN=C(N)N)C(N)=O)[C@@H](C)CC)C(C)C)[C@@H](C)O | – | 1630 | – | Plasma GH release (Rattus norvegicus [8]): 761 ng/mL; Plasma GH release (Rattus norvegicus [9]): 1720 ng/mL
CC[C@H](C)[C@H](NC(=O)[C@H](C)NC(=O)[C@H](CC(=O)O)NC(=O)[C@H](C)NC(=O)[C@@H](N)Cc1ccc(O)cc1)C(=O)N[C@@H](Cc1ccccc1)C(=O)N[C@H](C(=O)N[C@@H](CC(N)=O)C(=O)N[C@@H](CO)C(=O)N[C@@H](Cc1ccc(O)cc1)C(=O)N[C@@H](CCCN=C(N)N)C(=O)N[C@@H](CCCCN)C(=O)N[C@H](C(=O)N[C@@H](CC(C)C)C(=O)NCC(=O)N[C@@H](CCC(N)=O)C(=O)N[C@@H](CC(C)C)C(=O)N[C@@H](CO)C(=O)N[C@@H](C)C(=O)N[C@@H](CCCN=C(N)N)C(=O)N[C@@H](CCCCN)C(=O)N[C@@H](CC(C)C)C(=O)N[C@@H](CC(C)C)C(=O)N[C@@H](CCC(N)=O)C(=O)N[C@@H](CC(=O)O)C(=O)N[C@H](C(=O)N[C@@H](CCSC)C(=O)N[C@@H](CO)C(=O)N[C@@H](CCCN=C(N)N)C(N)=O)[C@@H](C)CC)C(C)C)[C@@H](C)O | – | 100 | 100 | Plasma GH release (Rattus norvegicus [10]): 2570 ng/mL; Plasma GH release (Rattus norvegicus [11]): 1180 ng/mL

From ChEMBL document CHEMBL1123585, “Differential effects of N-terminal modifications on the biological potencies of growth hormone releasing factor analogues with varying chain lengths” (1987)
